Source: ChEMBL document CHEMBL1143253, “Strongylophorines: natural product inhibitors of hypoxia-inducible factor-1 transcriptional pathway” (J Med Chem, 2008)
pEC50: −log10 of the molar value. Active and inactive are the calls of the source. The rule behind the calls is not given here.

Columns and labels:
[1] = Decrease in protein expression of VEGF in human U251-HRE cells under hypoxic condition at 30 uM; assay type: functional, cell-based
Summary of the method: (§1)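 U251-HRE cells (1 × 10^5) plated in six-well plates, treated after 24 h for 4 h under hypoxia; normoxic and compound-free hypoxic lanes included. Lysis in PBS/0.1% NP-40 with sonication, 100 µg protein on 12.5% polyacrylamide gels. Probed with monoclonal anti-HIF-1α and anti-VEGF (1:500), β-tubulin (1:10000) loading control, HRP anti-mouse secondary, ECL detection.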

[2] = Decrease in protein expression of HIF1-alpha in human U251-HRE cells under hypoxic condition at 30 uM; assay type: functional, cell-based; summary of the method: as §1
[3] = molecular target: T1, Hypoxia inducible factors; HIF-1-alpha, HIF-2-alpha (Homo sapiens, UniProt Q16665+Q99814); assay: Inhibition of hypoxia-induced HIF1 transcriptional activation in human U251-pGL3 cells at 30 uM by luciferase reporter assay; assay type: cell-based
Summary of the method: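 Counter-screen in U251-pGL3 cells, where firefly luciferase is driven by the SV40 promoter/enhancer, run in parallel with the HRE reporter assay. Cells incubated with compound under hypoxia (1% O2), then lysed and luciferase luminescence read. Data normalized to vehicle; triplicate.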

[4] = molecular target: T1, Hypoxia inducible factors; HIF-1-alpha, HIF-2-alpha; assay: Inhibition of hypoxia-induced HIF1 transcriptional activation in human U251-HRE cells by luciferase reporter assay; assay type: cell-based
Summary of the method: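 Stably transfected U251 glioma cells carrying a luciferase reporter driven by three HRE copies, seeded 10000/well and grown 24 h. Compounds in 2-propanol were tested at 1–100 µM for 16 h at 1% O2/5% CO2/94% N2. Cells were lysed and Bright-Glo luminescence read, normalized to vehicle, with ≥15-fold hypoxic induction required. EC50 derived from dose–response; triplicate.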

[5] = Cytotoxicity against human U251-HRE cells at 100 uM after 16 hrs by MTT assay; assay type: functional
Summary of the method: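 U251-HRE glioma cells seeded 10000/well, left 24 h, then exposed to compound 16 h at 37 °C under normoxia (the hypoxic arm ran 24 h in a hypoxic incubator). Medium replaced with fresh medium plus 20 µL MTT (1.5 mg/mL) for 3 h, formazan dissolved in DMSO, absorbance read at 570 nm. Percent cytotoxicity from treated vs control A570; triplicate, SE.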

[6] = test system: MDA-MB-231; assay: Antiinvasive activity against human MDA-MB-231 cells; assay type: functional, cell-based

Compound | Activity [1] | Activity [2] | Activity [3] | EC50 [4] [µM] | inhibition at 100 µM [5] [%] | pEC50 [6]
C[C@@]12CC[C@H]3[C@](C)(CCC[C@]3(C)C(=O)O)[C@H]1CC[C@]1(C)Oc3ccc(O)cc3C[C@@H]21 | Active | Active | inactive | 13 | – | –
C[C@@]12CC[C@H]3[C@]4(CCC[C@]3(C)C(=O)OC4)[C@H]1CC[C@]1(C)Oc3ccc(O)cc3C[C@@H]21 | Active | Active | inactive | 8 | 17 | –
C[C@@]12CC[C@H]3[C@]4(CCC[C@]3(C)C(=O)OC4)[C@H]1CC[C@](C)(O)[C@H]2Cc1cc(O)ccc1O | Active | Active | inactive | 6 | – | 4.80
